Laboratory results taken from article PMC3166234 (Analytical biochemistry, 2011).

Target: PFKFB3 2-kinase (Homo sapiens, UniProt Q16875)
Assay: Steady-state inhibition kinetics of the PFKFB3 2-kinase
Format: biochemical
How it was run: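 Recombinant human PFKFB3 2-kinase run in a two-step assay. F-2,6-P2 is first made with enzyme in TES pH 8.0, DTT, MgCl2 and Tween at 25°C, then stopped with KOH and neutralised. The product then allosterically activates PPi:PFK in an aldolase/TIM/GDH–NADH coupled system, read as A340 over 30 min. F-6-P, ATP and/or inhibitor concentrations are varied to define the inhibition type.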

PFKFB3 2-kinase, sequence (Q16875 whole entry): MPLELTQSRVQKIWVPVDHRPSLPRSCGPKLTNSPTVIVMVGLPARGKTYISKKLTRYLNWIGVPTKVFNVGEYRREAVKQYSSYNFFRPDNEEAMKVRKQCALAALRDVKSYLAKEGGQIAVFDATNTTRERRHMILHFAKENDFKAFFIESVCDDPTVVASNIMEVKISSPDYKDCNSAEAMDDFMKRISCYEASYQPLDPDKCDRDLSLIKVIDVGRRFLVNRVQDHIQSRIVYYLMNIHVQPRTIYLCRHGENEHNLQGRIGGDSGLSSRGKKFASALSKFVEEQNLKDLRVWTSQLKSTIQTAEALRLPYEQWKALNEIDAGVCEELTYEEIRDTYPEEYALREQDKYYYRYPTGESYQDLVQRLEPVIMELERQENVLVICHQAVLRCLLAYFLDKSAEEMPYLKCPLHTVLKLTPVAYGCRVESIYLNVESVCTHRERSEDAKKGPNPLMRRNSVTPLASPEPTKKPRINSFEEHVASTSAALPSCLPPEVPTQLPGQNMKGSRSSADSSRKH

type of inhibition against ATP (ATP varied): uncompetitive
type of inhibition against F-6-P (F-6-P varied): competitive
SMILES: CCOC(=O)/C=C(/C)Sc1cc(O)c2ccccc2c1O [NSC278631]
